For assay [1], the target named is T1, Aurora kinase A (Homo sapiens, UniProt O14965).
T1 sequence (O14965 whole entry): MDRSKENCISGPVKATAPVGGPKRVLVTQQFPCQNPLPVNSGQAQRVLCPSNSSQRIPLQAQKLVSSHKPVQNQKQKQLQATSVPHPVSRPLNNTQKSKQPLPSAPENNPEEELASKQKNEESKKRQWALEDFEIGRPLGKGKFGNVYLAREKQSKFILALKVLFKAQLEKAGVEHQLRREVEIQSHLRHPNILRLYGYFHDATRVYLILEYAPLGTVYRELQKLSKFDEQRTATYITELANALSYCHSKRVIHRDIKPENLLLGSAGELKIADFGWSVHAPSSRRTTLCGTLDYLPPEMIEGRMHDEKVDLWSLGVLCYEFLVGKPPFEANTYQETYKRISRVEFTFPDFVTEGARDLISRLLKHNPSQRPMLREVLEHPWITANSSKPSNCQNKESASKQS
Description: Inhibition of His-tagged human Aurora A kinase ([…] residues) expressed in Escherichia coli BL21 (DE3) Rosetta cells using biotinylated STK2 substrate incubated for 30 mins by HTRF assay. (In TR-FRET formats the signal depends on donor and acceptor labels being close together.)

The species entered for assay [2] is Homo sapiens. Description: Selectivity index, ratio of IC50 for Aurora-B/INCENP (unknown origin) to IC50 for His-tagged human Aurora A kinase ([…] residues) expressed in Escherichia coli BL21 (DE3) Rosetta cells.
Assay [3] concerns the target Phosphatidylinositol 4,5-bisphosphate 3-kinase catalytic subunit gamma isoform (Homo sapiens, UniProt P48736). The experiment in a line: Binding affinity to human PIK3CG expressed in Escherichia coli BL21 cells incubated for 1 hr by active site directed binding competition assay. Summed up:
(§1)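 Kinome scan of 456 kinases using an active-site-directed binding competition assay, followed by determination of binding affinities (Kd). Aurora B in this scan was free enzyme without INCENP.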

Assay [4] has as its target T2, Phosphatidylinositol 5-phosphate 4-kinase type-2 gamma (Homo sapiens, UniProt Q8TBX8).
T2 sequence (Q8TBX8 whole entry): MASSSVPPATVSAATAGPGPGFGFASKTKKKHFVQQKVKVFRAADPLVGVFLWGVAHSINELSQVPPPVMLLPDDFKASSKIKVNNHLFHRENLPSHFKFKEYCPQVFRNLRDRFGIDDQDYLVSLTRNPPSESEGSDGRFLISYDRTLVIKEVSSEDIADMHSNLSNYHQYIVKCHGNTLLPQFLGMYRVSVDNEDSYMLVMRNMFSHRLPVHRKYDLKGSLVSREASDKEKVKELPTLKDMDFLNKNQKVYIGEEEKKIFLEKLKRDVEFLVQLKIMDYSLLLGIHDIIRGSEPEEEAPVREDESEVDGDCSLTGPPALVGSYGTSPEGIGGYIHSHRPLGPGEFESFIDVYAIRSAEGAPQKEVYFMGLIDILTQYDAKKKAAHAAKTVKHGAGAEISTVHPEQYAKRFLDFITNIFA
The experiment in a line: Binding affinity to human PIP5K2C expressed in Escherichia coli BL21 cells incubated for 1 hr by active site directed binding competition assay. Summed up: as §1

In assay [5] the target is T3, Aurora kinase A (Homo sapiens) (UniProt O14965).
T3 sequence (whole entry): T1 sequence (O14965 whole entry)
The experiment in a line: Binding affinity to His-tagged human Aurora A kinase ([…] residues) expressed in Escherichia coli BL21 (DE3) Rosetta cells assessed as reduction in Aurora A binding to TPX-labeled human TPX2 N-terminal domain (1 to 43 residues) at 125 uM incubated for 30 mins by microscale thermophoresis method. Background: In MST a laser heats a spot of the sample, and binding alters the fluorescence response.

Assay [6] addresses T1, Aurora kinase A. Description: Inhibition of His-tagged human Aurora A kinase ([…] residues) expressed in Escherichia coli BL21 (DE3) Rosetta cells using biotinylated STK2 substrate incubated for 30 mins in presence of 0.002 uM TPX2 by HTRF assay. The procedure, abridged: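 Biochemical kinase inhibition was read by HTRF with 20 µM ATP. Aurora B was assayed as its complex with the activator INCENP. For Aurora A, IC50 curves were recorded at different TPX2 concentrations.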

Assay [7] relates to HeLa Kyoto. Description: Increase in mitotic index in human HeLa Kyoto cells incubated for 20 hrs. It counts as functional, cell-based. Summed up:
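HeLa Kyoto cells were incubated overnight with compound, and the fraction of mitotic cells was scored. The experiment was repeated twice; mean ± SD.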

In assay [8] the target is T1, Aurora kinase A. Description: Inhibition of Aurora A kinase autophosphorylation at Thr288 in human HeLa Kyoto cells incubated for 20 hrs. It counts as cell-based.
Assay [9] addresses Aurora kinase B (Homo sapiens, UniProt Q96GD4). Description: Inhibition of Aurora B kinase in human HeLa Kyoto cells assessed as induction of accumulation of cells at 16N DNA contant incubated for 48 hrs at 10 uM by flow cytometry. It is filed as cell-based. The procedure, abridged:
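Cells were treated for 48 h, stained with propidium iodide, and DNA content was analysed by flow cytometry. Cells with 8N and 16N DNA content were scored as a readout of defective cytokinesis.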
(A flow cytometer gives signals particle by particle.)

Assay [10] can be described thus: Glutathione reactivity at 30 uM assessed as retention time for GSH adduct formation after 24 hrs in presence of 5 mM GSH, pH 7.4 buffer at 37 degC by LC-MS method. The procedure, abridged:
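Test compound at 30 µM was incubated with 5 mM GSH in H2O/CH3CN (4:1) at 37 °C and followed by LC-MS over 24 h. The GSH adduct was identified by MS. Parent was quantified by integrating its 310 nm absorption peak against 9-methylcarbazole as internal control. Values are the average of two independent experiments.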

Activity calls are given as the source filed them. The calls are words filed in the database; no cut-off is given here.

Sequence of Phosphatidylinositol 4,5-bisphosphate 3-kinase catalytic subunit gamma isoform (P48736 whole entry, canonical isoform): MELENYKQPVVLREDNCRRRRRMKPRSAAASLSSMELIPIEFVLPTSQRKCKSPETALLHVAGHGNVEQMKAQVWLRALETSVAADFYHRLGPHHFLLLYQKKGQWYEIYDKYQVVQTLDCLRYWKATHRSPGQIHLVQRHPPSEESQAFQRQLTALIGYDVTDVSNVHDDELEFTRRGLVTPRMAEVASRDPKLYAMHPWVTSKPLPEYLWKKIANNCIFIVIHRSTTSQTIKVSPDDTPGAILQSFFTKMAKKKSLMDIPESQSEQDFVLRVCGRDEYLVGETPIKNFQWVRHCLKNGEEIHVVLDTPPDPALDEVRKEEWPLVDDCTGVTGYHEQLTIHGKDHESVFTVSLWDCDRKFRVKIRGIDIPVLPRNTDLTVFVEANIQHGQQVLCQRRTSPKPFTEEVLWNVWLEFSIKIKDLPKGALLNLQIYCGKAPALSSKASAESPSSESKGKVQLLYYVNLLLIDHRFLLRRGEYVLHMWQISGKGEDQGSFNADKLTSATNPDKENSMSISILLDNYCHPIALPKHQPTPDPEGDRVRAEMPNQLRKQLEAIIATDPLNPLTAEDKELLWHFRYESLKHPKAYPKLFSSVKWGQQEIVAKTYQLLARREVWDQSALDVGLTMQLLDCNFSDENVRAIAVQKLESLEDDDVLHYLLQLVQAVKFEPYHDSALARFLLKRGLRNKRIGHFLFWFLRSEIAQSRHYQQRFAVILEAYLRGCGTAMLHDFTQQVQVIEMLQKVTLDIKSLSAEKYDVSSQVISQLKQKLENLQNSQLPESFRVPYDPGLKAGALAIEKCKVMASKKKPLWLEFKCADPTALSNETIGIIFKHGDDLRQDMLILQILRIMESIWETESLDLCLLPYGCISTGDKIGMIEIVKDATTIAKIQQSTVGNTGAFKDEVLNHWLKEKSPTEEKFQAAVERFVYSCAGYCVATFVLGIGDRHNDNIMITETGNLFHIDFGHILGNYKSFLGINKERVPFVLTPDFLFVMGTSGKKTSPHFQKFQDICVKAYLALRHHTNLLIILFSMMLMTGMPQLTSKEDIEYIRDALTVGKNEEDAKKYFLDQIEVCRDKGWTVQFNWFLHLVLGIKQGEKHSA
Sequence of Aurora kinase B (Q96GD4 whole entry): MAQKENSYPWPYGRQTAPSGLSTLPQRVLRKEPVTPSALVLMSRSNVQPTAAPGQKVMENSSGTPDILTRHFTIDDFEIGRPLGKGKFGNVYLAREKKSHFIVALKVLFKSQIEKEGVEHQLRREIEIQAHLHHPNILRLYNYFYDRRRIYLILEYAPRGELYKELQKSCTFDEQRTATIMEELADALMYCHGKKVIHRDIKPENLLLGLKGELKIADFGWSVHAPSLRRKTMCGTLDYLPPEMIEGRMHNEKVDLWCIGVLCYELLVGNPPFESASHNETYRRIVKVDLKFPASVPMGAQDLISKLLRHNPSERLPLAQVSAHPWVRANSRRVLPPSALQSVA

As a reminder, the IC50 is the point on the concentration scale where inhibition reaches its midpoint. What is called Kd is a measure of binding affinity in units of concentration. The low end stands for tighter binding, the high end for weaker binding. In the case of `CCc1ccc(/N=C2\S/C(=C\c3ccnc(Nc4ccc(C(=O)O)cn4)c3)C(=O)N2C)cc1`, the figures for the half-inhibitory concentration (IC50) in assay [1], in assay [6] and in assay [8] were 2 nM, 1.7 nM and 760 nM, respectively. Moreover, the Ratio IC50 in assay [2] worked out at 75. The Kd in assay [3] amounted to 1500 nM; in assay [4] it was 480 nM. The result in assay [5] was Active. Moreover, the Activity entry in assay [7] is “Dose-dependent effect”. In addition, the inhibition result in assay [9] was “Active”. The Retention time in [10] was found to be 1.29 min.

The record behind these values is ChEMBL document CHEMBL3861974, “Discovery of a Selective Aurora A Kinase Inhibitor by Virtual Screening” (J Med Chem, 2016).
